Experimental data pooled from the literature.
Each line is one published result; the experiments were not run side by side.
Sample: plasma

CS(=O)(=O)CCNCc1ccc(-c2ccc3ncnc(Nc4ccc(OCc5cccc(F)c5)c(Cl)c4)c3c2)o1 — Cmax (human; oral, 900 mg, multiple doses, twice daily, steady state, patients): 3570 ng/mL
Nc1cc(C(F)(F)F)c(-c2cc(N3CCOCC3)nc(N3CCOCC3)n2)cn1 — Cmax (human; oral, 50 mg/day, patients): 595 ng/mL
FC(F)(F)c1ccc(CNc2ccc(Cc3c[nH]c4ncc(Cl)cc34)cn2)cn1 — Cmax (human; oral, 1000 mg, multiple doses, patients): 4440 ng/mL
CC(C)(Sc1ccncc1-c1ccc(C#N)c2ccccc12)C(=O)O — Cmax (male human; oral, 40 mg, single dose, fasted, healthy volunteers): 760 ng/mL
CCCCC[C@H](O)CC[C@@H]1[C@H]2Cc3cccc(OCC(=O)O)c3C[C@H]2C[C@H]1O — Cmax (human; inhaled, 18 µg, single dose, healthy volunteers): 0.43 ng/mL
C#Cc1cccc(Nc2ncnc3cc(OCCOC)c(OCCOC)cc23)c1 — Cmax (human; oral, 100 mg, patients): 1820 nM
CCn1c(=O)c(-c2cc(NC(=O)Nc3ccccc3)c(F)cc2Br)cc2cnc(NC)cc21 — Cmax (human; oral, 200 mg, single dose, patients): 525 ng/mL
COc1cc(C(=O)NC2CCN(C)CC2)c(F)cc1Nc1ncc(C(F)(F)F)c(Oc2cccc3c2C(=O)N(C)C3)n1 — Cmax (human; oral, 10 mg, single dose, patients): 44.8 nM
CCO[C@H]1CCN(Cc2c(OC)cc(C)c3[nH]ccc23)[C@H](c2ccc(C(=O)O)cc2)C1 — Cmax (human; oral, 25 mg, multiple doses, twice daily, patients): 1450 ng/mL
COc1ccc([C@@H]2CN(C(=O)[C@@H](O)CO)C[C@@]2(C)[C@@H](C)O)cc1OC1CN(c2ccc(C)cn2)C1 — Cmax (human; oral, 0.1 mg, single dose, healthy volunteers): 8.8 ng/mL
CO[C@H]1/C=C\C=C(/C)C(=O)NC2=CC(=O)C(NCCN(C)C)=C(C[C@@H](C)C[C@H](OC)[C@H](O)[C@@H](C)/C=C(\C)[C@@H]1OC(N)=O)C2=O — Cmax (human; intravenous, 27 mg/m², patients, infusion): 443 ng/mL
Cc1ccc(C(=O)N(CCCN)[C@@H](c2oc3cc(Cl)ccc3c(=O)c2Cc2ccccc2)C(C)C)cc1 — Cmax (human; intravenous, 2 mg/m², single dose, patients, infusion): 233 ng/mL
CCCOc1ccc([C@H]2CNC(=O)N2c2ccc3[nH]cnc3c2)cc1 — Cmax (human; oral, 200 mg, single dose, fasted, healthy volunteers): 1200 ng/mL
CO[C@H]1CC[C@H](N2C(=O)CNc3ncc(-c4ccc(C(C)(C)O)nc4)nc32)CC1 — Cmax (human; oral, 60 mg, multiple doses, patients): 480 ng/mL
O=C(Nc1c(Cl)cncc1Cl)c1ccc(OC(F)F)c(OCC2CC2)c1 — Cmax (human; oral, 0.375 mg, multiple doses, once daily, steady state): 11.4 ng/mL
COCCOc1cnc2ccn([C@H](C)c3nnc4c(F)cc(-c5cnn(C)c5)cn34)c(=O)c2c1 — Cmax (human; oral, 150 mg, multiple doses, once daily, patients): 2910 ng/mL
CC(C)n1cc(C#N)c2cc(-n3cc(C(=O)O)cn3)ccc21 — Cmax (male human; oral, 600 mg, single dose, fasted, healthy volunteers): 18200 ng/mL
CC(C)(O)c1ccccc1-c1ccc2[nH]c(/C=C/c3ccc(C(F)(F)F)cc3)nc2c1 — Cmax (male human; oral, 120 mg, single dose, fasted, healthy volunteers): 261 ng/mL
C/C(=C\c1csc(C)n1)[C@@H]1C[C@@H]2O[C@]2(C)CCC[C@H](C)[C@H](O)[C@@H](C)C(=O)C(C)(C)[C@@H](O)CC(=O)N1 — Cmax (human; intravenous, 15 mg/m², patients): 89.6 ng/mL
O=C(NO)c1ccc(CN(c2cnccn2)c2cnccn2)cc1 — Cmax (human; oral, 800 mg, multiple doses, twice daily, patients): 1270 ng/mL
CC(C)(C(=O)N1CCOc2c(C#N)cncc2C1)C(F)F — Cmax (human; oral, 40 mg, single dose, fasted, healthy volunteers): 555 ng/mL
Cn1c(=O)oc2ccc(-c3ccc(C[C@@H](C#N)NC(=O)[C@@H]4CNCCCO4)cc3)cc21 — Cmax (male human; oral, 5 mg, single dose, healthy volunteers): 50.7 nM
CCCCC1=NC2(CCCC2)C(=O)N1Cc1ccc(-c2ccccc2S(=O)(=O)Nc2noc(C)c2C)c(COCC)c1 — Cmax (human; oral, 800 mg, single dose, fed, healthy volunteers): 16200 ng/mL
O=C(/C=C/c1cccc(S(=O)(=O)Nc2ccccc2)c1)NO — Cmax (human; intravenous, 2000 mg/m², patients): 112000 ng/mL
C[C@@]1(c2cc(NC(=O)c3ccc(C#N)cn3)ccc2F)C=CSC(N)=N1 — Cmax (male human; oral, 1 mg, single dose): 6.72 ng/mL
CNC(=O)c1cc(Oc2ccc(NC(=O)Nc3cc(C(C)(C)C)nn3-c3ccc4ncccc4c3)c(F)c2)ccn1 — Cmax (human; oral, 150 mg, multiple doses, twice daily): 308 ng/mL
Oc1cc(O)c2c(c1)O[C@@H](c1ccc(O)c(O)c1)[C@@H](O)C2 — Cmax (human; oral, 100 mg, single dose): 3.6 ng/mL
CO[C@@H]1[C@H](OC(=O)N2CC(CCN3CCOCC3)C2)CC[C@]2(CO2)[C@H]1[C@@]1(C)O[C@@H]1CC=C(C)C — Cmax (human; subcutaneous, 0.2 mg, single dose, healthy volunteers): 0.45 ng/mL
CCc1nc2c(C)cc(N3CCN(CC(=O)N4CC(O)C4)CC3)cn2c1N(C)c1nc(-c2ccc(F)cc2)c(C#N)s1 — Cmax (human; oral, 1000 mg, fed, healthy volunteers): 13200 ng/mL
Cn1cc(-c2ccc(S(=O)(=O)[C@@H]3C[C@@H](C(=O)NC4(C#N)CC4)N(C(=O)C4(C(F)(F)F)CC4)C3)c(C(F)(F)F)c2)cn1 — Cmax (human; oral, 10 mg, single dose, fasted, healthy volunteers): 81.3 ng/mL
COc1cc2c(Nc3ccc(Br)cc3F)ncnc2cc1OCC1CCN(C)CC1 — Cmax (human; oral, 85 mg/m², multiple doses, once daily, patients): 716 ng/mL
N#CN1C[C@H](n2nc(-c3ccc(Oc4ccc(Cl)cn4)cc3)c(C(N)=O)c2N)CCC12CC2 — Cmax (human; oral, 600 mg, single dose, fasted): 1120 ng/mL
